Converted amounts (≈) assume the structure as drawn. Residues, ends and D or L forms follow the SMILES beside them. *: point of attachment. X3 = Cc1cc2nc(-c3c(I)cc(C(=O)*)cc3I)[nH]c2cc1C
System: Bacillus subtilis
Test: Antibacterial activity against Bacillus subtilis NCIM 2063 after 18 hrs by disc diffusion method
Format: functional
Conditions: not given
In short: (§1)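 Modified Kirby-Bauer disc diffusion. Plates inoculated with spore suspension (about 6 × 10⁴ spores mL^-1). Sterile 6 mm paper discs carried test samples at 10 mg mL^-1; ciprofloxacin disc as reference, DMF disc as negative control. Plates held 18 h at 37 °C. Inhibition zone diameters (mm) averaged over triplicate sets.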

Row | Compound | inhibition zone (IZ) [mm]
1 | CC[C@H](C)[C@H](NC(=O)CNC(=O)c1cc(I)c(-c2nc3cc(C)c(C)cc3[nH]2)c(I)c1)C(=O)NCC(=O)N[C@H](C(=O)OC)[C@@H](C)O (X3-GIGT-OMe) | 15

System: Staphylococcus aureus
Test: Antibacterial activity against Staphylococcus aureus NCIM 2079 after 18 hrs by disc diffusion method
Format: functional
Conditions: not given
In short: as §1

Row | Compound | inhibition zone (IZ) [mm]
2 | CC[C@H](C)[C@H](NC(=O)CNC(=O)c1cc(I)c(-c2nc3cc(C)c(C)cc3[nH]2)c(I)c1)C(=O)NCC(=O)N[C@H](C(=O)OC)[C@@H](C)O (X3-GIGT-OMe) | 12

System: Pseudomonas aeruginosa
Test: Antibacterial activity against Pseudomonas aeruginosa NCIM 2034 after 18 hrs by disc diffusion method
Format: functional
Conditions: not given
In short: as §1

Row | Compound | inhibition zone (IZ) [mm]
3 | CC[C@H](C)[C@H](NC(=O)CNC(=O)c1cc(I)c(-c2nc3cc(C)c(C)cc3[nH]2)c(I)c1)C(=O)NCC(=O)N[C@H](C(=O)OC)[C@@H](C)O (X3-GIGT-OMe) | 22

System: Escherichia coli
Test: Antibacterial activity against Escherichia coli NCIM 2065 after 18 hrs by disc diffusion method
Format: functional
Conditions: not given
In short: as §1

Row | Compound | inhibition zone (IZ) [mm]
4 | CC[C@H](C)[C@H](NC(=O)CNC(=O)c1cc(I)c(-c2nc3cc(C)c(C)cc3[nH]2)c(I)c1)C(=O)NCC(=O)N[C@H](C(=O)OC)[C@@H](C)O (X3-GIGT-OMe) | 17

System: Candida albicans
Test: Antifungal activity against Candida albicans MUCC 29 after 48 hrs by disc diffusion method
Format: functional
Conditions: not given
In short: (§2)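 Agar well diffusion on plates inoculated with spore suspension in normal saline from cultures on Sabouraud's broth. Wells punched and loaded with test samples or griseofulvin at 10 mg mL^-1, with DMSO as negative control. Incubated 48 h at 37 °C.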

Row | Compound | inhibition zone (IZ) [mm]
5 | CC[C@H](C)[C@H](NC(=O)CNC(=O)c1cc(I)c(-c2nc3cc(C)c(C)cc3[nH]2)c(I)c1)C(=O)NCC(=O)N[C@H](C(=O)OC)[C@@H](C)O (X3-GIGT-OMe) | 13

System: Microsporum audouinii
Test: Antifungal activity against Microsporum audouinii MUCC 545 after 48 hrs by disc diffusion method
Format: functional
Conditions: not given
In short: as §2

Row | Compound | inhibition zone (IZ) [mm]
6 | CC[C@H](C)[C@H](NC(=O)CNC(=O)c1cc(I)c(-c2nc3cc(C)c(C)cc3[nH]2)c(I)c1)C(=O)NCC(=O)N[C@H](C(=O)OC)[C@@H](C)O (X3-GIGT-OMe) | 9

System: Trichophyton benhamiae
Test: Antifungal activity against Trichophyton mentagrophytes MUCC 665 after 48 hrs by disc diffusion method
Format: functional, Arthroderma benhamiae
Conditions: not given
In short: as §2

Row | Compound | inhibition zone (IZ) [mm]
7 | CC[C@H](C)[C@H](NC(=O)CNC(=O)c1cc(I)c(-c2nc3cc(C)c(C)cc3[nH]2)c(I)c1)C(=O)NCC(=O)N[C@H](C(=O)OC)[C@@H](C)O (X3-GIGT-OMe) | 9

System: Aspergillus niger
Test: Antifungal activity against Aspergillus niger MUCC 177 after 48 hrs by disc diffusion method
Format: functional
Conditions: not given
In short: as §2

Row | Compound | inhibition zone (IZ) [mm]
8 | CC[C@H](C)[C@H](NC(=O)CNC(=O)c1cc(I)c(-c2nc3cc(C)c(C)cc3[nH]2)c(I)c1)C(=O)NCC(=O)N[C@H](C(=O)OC)[C@@H](C)O (X3-GIGT-OMe) | 18

System: Bacillus subtilis
Test: Antibacterial activity against Bacillus subtilis NCIM 2063 after 18 hrs by tube dilution method
Format: functional
Conditions: NCIM 2063, 18 h
In short: (§3)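 Tube dilution MIC. Stock diluted in sterile broth to seven concentrations from 200 to 3.1 […]. Each tube inoculated with one loopful of test bacterium and incubated 18 h at 37 °C. MIC read from presence or absence of growth.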

Row | Compound | MIC [µg/mL]
9 | CC[C@H](C)[C@H](NC(=O)CNC(=O)c1cc(I)c(-c2nc3cc(C)c(C)cc3[nH]2)c(I)c1)C(=O)NCC(=O)N[C@H](C(=O)OC)[C@@H](C)O (X3-GIGT-OMe) | 6 (≈ 6.97 µM)

System: Staphylococcus aureus
Test: Antibacterial activity against Staphylococcus aureus NCIM 2079 after 18 hrs by tube dilution method
Format: functional
Conditions: NCIM 2079, 18 h
In short: as §3

Row | Compound | MIC [µg/mL]
10 | CC[C@H](C)[C@H](NC(=O)CNC(=O)c1cc(I)c(-c2nc3cc(C)c(C)cc3[nH]2)c(I)c1)C(=O)NCC(=O)N[C@H](C(=O)OC)[C@@H](C)O (X3-GIGT-OMe) | 12.5 (≈ 14.5 µM)

System: Pseudomonas aeruginosa
Test: Antibacterial activity against Pseudomonas aeruginosa NCIM 2034 after 18 hrs by tube dilution method
Format: functional
Conditions: NCIM 2034, 18 h
In short: as §3

Row | Compound | MIC [µg/mL]
11 | CC[C@H](C)[C@H](NC(=O)CNC(=O)c1cc(I)c(-c2nc3cc(C)c(C)cc3[nH]2)c(I)c1)C(=O)NCC(=O)N[C@H](C(=O)OC)[C@@H](C)O (X3-GIGT-OMe) | 6 (≈ 6.97 µM)

System: Escherichia coli
Test: Antibacterial activity against Escherichia coli NCIM 2065 after 18 hrs by tube dilution method
Format: functional
Conditions: NCIM 2065, 18 h

Row | Compound | MIC [µg/mL]
12 | CC[C@H](C)[C@H](NC(=O)CNC(=O)c1cc(I)c(-c2nc3cc(C)c(C)cc3[nH]2)c(I)c1)C(=O)NCC(=O)N[C@H](C(=O)OC)[C@@H](C)O (X3-GIGT-OMe) | 12.5 (≈ 14.5 µM)

System: Candida albicans
Test: Antifungal activity against Candida albicans MUCC 29 after 48 hrs by tube dilution method
Format: functional
Conditions: not given
In short: (§4)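 Tube dilution MIC as for bacteria (seven concentrations, 200–3.1 […]), with DMSO in place of DMF. Tubes inoculated with fungal culture and incubated 48 h at 37 °C. MIC read from presence or absence of growth.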

Row | Compound | MIC [µg/mL]
13 | CC[C@H](C)[C@H](NC(=O)CNC(=O)c1cc(I)c(-c2nc3cc(C)c(C)cc3[nH]2)c(I)c1)C(=O)NCC(=O)N[C@H](C(=O)OC)[C@@H](C)O (X3-GIGT-OMe) | 12.5 (≈ 14.5 µM)

System: Microsporum audouinii
Test: Antifungal activity against Microsporum audouinii MUCC 545 after 48 hrs by tube dilution method
Format: functional
Conditions: not given
In short: as §4

Row | Compound | MIC [µg/mL]
14 | CC[C@H](C)[C@H](NC(=O)CNC(=O)c1cc(I)c(-c2nc3cc(C)c(C)cc3[nH]2)c(I)c1)C(=O)NCC(=O)N[C@H](C(=O)OC)[C@@H](C)O (X3-GIGT-OMe) | 25 (≈ 29.1 µM)

System: Trichophyton benhamiae
Test: Antifungal activity against Trichophyton mentagrophytes MUCC 665 after 48 hrs by tube dilution method
Format: functional, Arthroderma benhamiae
Conditions: not given
In short: as §4

Row | Compound | MIC [µg/mL]
15 | CC[C@H](C)[C@H](NC(=O)CNC(=O)c1cc(I)c(-c2nc3cc(C)c(C)cc3[nH]2)c(I)c1)C(=O)NCC(=O)N[C@H](C(=O)OC)[C@@H](C)O (X3-GIGT-OMe) | 25 (≈ 29.1 µM)

System: Eudrilus
Test: Anthelmintic activity against Eudrilus sp. assessed as mean paralyzing time
Format: functional
Conditions: not given
In short: (§5)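 Earthworms exposed to test suspensions at 2 mg mL^-1 (0.2% w/v), made by triturating compound with Tween 80 (0.5%) and distilled water, then mechanically stirred 30 min. Mebendazole suspension prepared alike as reference. Paralysis and death times recorded; death confirmed by no movement in 50 °C water. Means from triplicate sets.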

Row | Compound | Time [min]
16 | CC[C@H](C)[C@H](NC(=O)CNC(=O)c1cc(I)c(-c2nc3cc(C)c(C)cc3[nH]2)c(I)c1)C(=O)NCC(=O)N[C@H](C(=O)OC)[C@@H](C)O (X3-GIGT-OMe) | 38.45

System: Eudrilus
Test: Anthelmintic activity against Eudrilus sp. assessed as mean death time
Format: functional
Conditions: not given
In short: (§6)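 Earthworms exposed to test suspensions at 2 mg mL−1, prepared by triturating compound with Tween 80 (0.5%) and distilled water, stirring 30 min, then diluting to 0.2% w/v. Mebendazole suspension was made the same way. Death was confirmed by moving worms into 50 °C warm water and looking for movement. Mean death time (min) taken from triplicate sets.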

Row | Compound | Time [min]
17 | CC[C@H](C)[C@H](NC(=O)CNC(=O)c1cc(I)c(-c2nc3cc(C)c(C)cc3[nH]2)c(I)c1)C(=O)NCC(=O)N[C@H](C(=O)OC)[C@@H](C)O (X3-GIGT-OMe) | 70.54

System: not listed separately
Test: Anthelmintic activity against Megascoplex konkanensis ICARBC 211 assessed as mean paralyzing time
Format: functional
Conditions: not given
In short: as §5

Row | Compound | TIME [h]
18 | CC[C@H](C)[C@H](NC(=O)CNC(=O)c1cc(I)c(-c2nc3cc(C)c(C)cc3[nH]2)c(I)c1)C(=O)NCC(=O)N[C@H](C(=O)OC)[C@@H](C)O (X3-GIGT-OMe) | 0.602

System: not listed separately
Test: Anthelmintic activity against Megascoplex konkanensis ICARBC 211 assessed as mean death time
Format: functional
Conditions: not given
In short: as §5

Row | Compound | TIME [h]
19 | CC[C@H](C)[C@H](NC(=O)CNC(=O)c1cc(I)c(-c2nc3cc(C)c(C)cc3[nH]2)c(I)c1)C(=O)NCC(=O)N[C@H](C(=O)OC)[C@@H](C)O (X3-GIGT-OMe) | 1.08

System: Pontoscolex corethrurus
Test: Anthelmintic activity against Pontoscolex corethrurus ICARBC 408 assessed as mean paralyzing time
Format: functional
Conditions: not given
In short: as §5

Row | Compound | Time [min]
20 | CC[C@H](C)[C@H](NC(=O)CNC(=O)c1cc(I)c(-c2nc3cc(C)c(C)cc3[nH]2)c(I)c1)C(=O)NCC(=O)N[C@H](C(=O)OC)[C@@H](C)O (X3-GIGT-OMe) | 57.67

System: Pontoscolex corethrurus
Test: Anthelmintic activity against Pontoscolex corethrurus ICARBC 408 assessed as mean death time
Format: functional
Conditions: not given
In short: as §6

Row | Compound | Time [min]
21 | CC[C@H](C)[C@H](NC(=O)CNC(=O)c1cc(I)c(-c2nc3cc(C)c(C)cc3[nH]2)c(I)c1)C(=O)NCC(=O)N[C@H](C(=O)OC)[C@@H](C)O (X3-GIGT-OMe) | 82.3

Reference: ChEMBL document CHEMBL1146375, “Synthetic studies on novel benzimidazolopeptides with antimicrobial, cytotoxic and anthelmintic potential” (2007)
